Measurements published in ChEMBL document CHEMBL1137460, “Fluorinated pyrazole acids are agonists of the high affinity niacin receptor GPR109a” (Bioorg Med Chem Lett, 2007).
The source made the active and inactive calls. The calls are words filed in the database; no cut-off is given here.

Tests used:
[1] = molecular target: T1, Hydroxycarboxylic acid receptor 3 (Homo sapiens, UniProt P49019); test: Agonist activity at human GPR109b […] assessed as decrease in intracellular cAMP level upto 50 uM by HTRF assay; format: functional, cell-based
T1 sequence (P49019 whole entry): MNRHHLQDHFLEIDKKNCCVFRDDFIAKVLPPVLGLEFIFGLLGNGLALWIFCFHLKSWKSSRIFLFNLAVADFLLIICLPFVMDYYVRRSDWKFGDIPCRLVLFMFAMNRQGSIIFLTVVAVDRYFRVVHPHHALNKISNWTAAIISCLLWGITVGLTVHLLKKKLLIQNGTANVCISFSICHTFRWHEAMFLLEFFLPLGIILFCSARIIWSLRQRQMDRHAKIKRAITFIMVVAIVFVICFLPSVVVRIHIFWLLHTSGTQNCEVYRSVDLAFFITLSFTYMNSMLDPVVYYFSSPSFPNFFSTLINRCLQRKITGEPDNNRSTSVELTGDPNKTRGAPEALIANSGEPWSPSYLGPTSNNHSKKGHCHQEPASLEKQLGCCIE

[2] = molecular target: T1, Hydroxycarboxylic acid receptor 3; test: Agonist activity at human GPR109b expressed in human adipocytes assessed as decrease in intracellular cAMP level by HTRF assay; format: functional, cell-based
In short: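 Whole-cell cAMP Dynamic2 HTRF assay at GPR109b. Results are given as pEC50, the negative log of molar EC50, with log SD errors and n in parentheses. Compounds with no response are marked not active. Efficacy is judged relative to niacin.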

Rattus norvegicus [3] = test: Reduction in 4-fluoro-5-methyl-pyrazole-3-carboxylic acid-induced plasma free fatty acid level in fasted male Sprague-Dawley rat at 10 mg/kg; format: functional, organism-based; parameters: dose 10 mg/kg
In short: (§1)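 Fasted male Sprague–Dawley rats dosed orally at 0.1, 1 or 10 mg/kg. Plasma free fatty acid levels are followed over time, with 10 mg/kg oral niacin as the comparator.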

Rattus norvegicus [4] = test: Reduction in 4-fluoro-5-methyl-pyrazole-3-carboxylic acid-induced plasma free fatty acid level in fasted male Sprague-Dawley rat at 1 mg/kg; format: functional, organism-based; parameters: dose 1 mg/kg; in short: as §1
Mus musculus = test: Effect on cutaneous flushing response in C57BL/6 mouse at 100 mg/kg; format: functional, organism-based; parameters: dose 100 mg/kg
In short: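 Male C57 Bl/6 mice given 100 mg/kg. Cutaneous vasodilation is measured as a surrogate for flushing.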

Structure (SMILES)	Activity [1]	Activity [2]	other results
CCc1cc(C(=O)O)[nH]n1	inactive	inactive	–
Cc1cc(C(=O)O)n[nH]1	inactive	inactive	–
O=C(O)c1n[nH]c(C2CC2)c1F	inactive	inactive	–
CCc1[nH]nc(-c2nnn[nH]2)c1F	–	–	EC50 ([2]; read-out: Log EC50 (converted)): 12.3 µM
CC(C)c1cc(C(=O)O)n[nH]1	–	–	EC50 ([2]; read-out: Log EC50 (converted)): 41.7 µM
O=C(O)c1cc(C2CCC2)n[nH]1	inactive	inactive	–
c1c(-c2nnn[nH]2)n[nH]c1C1CC1	–	–	EC50 ([2]; read-out: EC50): 3.6 µM; EC50 ([2]; read-out: Log EC50 (converted)): 3.24 µM
CCCCc1[nH]nc(C(=O)O)c1F	inactive	inactive	–
O=C(O)c1cc[nH]n1	inactive	inactive	–
Cc1cc(-c2nnn[nH]2)n[nH]1	inactive	–	–
CCCCCc1cc(C(=O)O)[nH]n1	–	–	EC50 ([2]; read-out: Log EC50 (converted)): 18.6 µM
Fc1c(-c2nnn[nH]2)n[nH]c1C1CC1	inactive	inactive	–
O=C(O)c1cc(C2CC2)n[nH]1	inactive	inactive	–
c1cc(-c2nnn[nH]2)n[nH]1	inactive	–	–
CCCCc1[nH]nc(-c2nnn[nH]2)c1F	inactive	inactive	–
CCc1[nH]nc(C(=O)O)c1C	inactive	inactive	–
CCCCc1cc(-c2nnn[nH]2)n[nH]1	–	–	EC50 ([2]; read-out: Log EC50 (converted)): 7.59 µM
CCCCc1[nH]nc(C(=O)O)c1Br	inactive	inactive	–
CC(C)c1cc(-c2nnn[nH]2)n[nH]1	inactive	–	–
O=C(O)c1cccnc1 [NIACIN]	–	–	EC50 ([2]; read-out: Log EC50 (converted)): 75.9 µM
Cc1[nH]nc(-c2nnn[nH]2)c1F	inactive	inactive	–
Cc1[nH]nc(C(=O)O)c1Cl	inactive	inactive	–
CCCc1cc(C(=O)O)n[nH]1	inactive	inactive	–
CCCCc1cc(C(=O)O)n[nH]1	–	–	EC50 ([2]; read-out: Log EC50 (converted)): 11.7 µM
CCc1[nH]nc(C(=O)O)c1F	inactive	inactive	–
CCCc1cc(-c2nnn[nH]2)n[nH]1	–	–	EC50 ([2]; read-out: EC50): 860 µM; EC50 ([2]; read-out: Log EC50 (converted)): 0.724 µM
Cc1[nH]nc(C(=O)O)c1F	inactive	inactive	Activity (Rattus norvegicus [3]): Active; Activity (Rattus norvegicus [4]): Active; Activity (Mus musculus): Active
